Data reported in ChEMBL document CHEMBL1782042, “Efficient microwave-assisted synthesis and antitumor activity of novel 4,4'-methylenebis[2-(3-aryl-4,5-dihydro-1H-pyrazol-5-yl)phenols]” (Eur J Med Chem, 2011).

Columns and labels:
NCI-H226 [1] = test: Cytotoxicity against human NCI-H226 cells; assay type: cell-based
In short: (§1)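 NCI 60 human tumour cell line screen, second stage at five concentrations (100, 10, 1.0, 0.1 and 0.01 μM). Continuous drug exposure for 48 h, with cell growth estimated by sulforhodamine B protein staining. GI50 is the drug concentration giving a 50% reduction in net protein increase relative to control cells over the incubation.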

NCI-H23 [2] = test: Cytotoxicity against human NCI-H23 cells; assay type: cell-based; in short: as §1
NCI-H522 = test: Cytotoxicity against human NCI-H522 cells; assay type: cell-based; in short: as §1
HCC 2998 = test: Cytotoxicity against human HCC2998 cells; assay type: cell-based; in short: as §1
HT-29 [3] = test: Cytotoxicity against human HT-29 cells; assay type: cell-based; in short: as §1
KM12 = test: Cytotoxicity against human KM12 cells; assay type: cell-based; in short: as §1
SF-268 = test: Cytotoxicity against human SF268 cells; assay type: cell-based; in short: as §1
SF-295 [4] = test: Cytotoxicity against human SF295 cells; assay type: cell-based; in short: as §1
SF-539 = test: Cytotoxicity against human SF539 cells; assay type: cell-based; in short: as §1
SNB-19 [5] = test: Cytotoxicity against human SNB19 cells; assay type: cell-based
In short: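 NCI 60 human tumour cell line screen; five concentration levels (100, 10, 1.0, 0.1 and 0.01 μM), 48 h continuous drug exposure. Cell growth estimated by sulforhodamine B (SRB) protein staining. GI50 taken as the drug concentration giving a 50% reduction in net protein increase relative to control cells over the incubation.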

LOX IMVI = test: Cytotoxicity against human LOXIMVI cells; assay type: cell-based; in short: as §1
HL-60(TB) = test: Anticancer activity against human HL-60(TB) cells after 48 hrs by sulforhodamine B assay; assay type: functional; settings: HL-60, 48 h; in short: as §1
MOLT-4 [6] = test: Anticancer activity against human MOLT4 cells after 48 hrs by sulforhodamine B assay; assay type: functional; settings: MOLT-4, 48 h
In short: (§2)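 NCI 60-cell-line in vitro screen, second stage: five concentration levels (100, 10, 1.0, 0.1 and 0.01 μM) with 48 h continuous drug exposure. Cell growth was estimated by sulforhodamine B protein staining. GI50 is the drug concentration that gives a 50% reduction in net protein increase relative to control cells over the incubation.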

Malme-3M [7] = test: Cytotoxicity against human MALME-3M cells; assay type: cell-based; in short: as §1
SK-MEL-5 = test: Cytotoxicity against human SK-MEL-5 cells; assay type: cell-based; in short: as §1
OVCAR-3 [8] = test: Cytotoxicity against human OVCAR3 cells; assay type: cell-based; in short: as §1
OVCAR-5 [9] = test: Cytotoxicity against human OVCAR5 cells; assay type: cell-based; in short: as §1
SK-OV-3 [10] = test: Cytotoxicity against human SKOV3 cells; assay type: cell-based; in short: as §1
ACHN [11] = test: Cytotoxicity against human ACHN cells; assay type: cell-based; in short: as §1
A549 [12] = test: Anticancer activity against human A549 cells after 48 hrs by sulforhodamine B assay; assay type: functional; settings: A549, 48 h; in short: as §2
EKVX = test: Anticancer activity against human EKVX cells after 48 hrs by sulforhodamine B assay; assay type: functional; in short: as §2
HOP-92 = test: Anticancer activity against human HOP92 cells after 48 hrs by sulforhodamine B assay; assay type: functional; settings: HOP-92, 48 h; in short: as §2
NCI-H226 [13] = test: Anticancer activity against human NCI-H226 cells after 48 hrs by sulforhodamine B assay; assay type: functional; settings: NCI-H226, 48 h; in short: as §2
NCI-H23 [14] = test: Anticancer activity against human NCI-H23 cells after 48 hrs by sulforhodamine B assay; assay type: functional; settings: NCI-H23, 48 h; in short: as §2
NCI-H460 = test: Anticancer activity against human NCI-H460 cells after 48 hrs by sulforhodamine B assay; assay type: functional; settings: NCI-H460, 48 h; in short: as §2
COLO 205 = test: Anticancer activity against human COLO205 cells after 48 hrs by sulforhodamine B assay; assay type: functional; settings: COLO 205, 48 h; in short: as §2
HCT-15 = test: Anticancer activity against human HCT15 cells after 48 hrs by sulforhodamine B assay; assay type: functional; settings: HCT-15, 48 h; in short: as §2
HT-29 [15] = test: Anticancer activity against human HT-29 cells after 48 hrs by sulforhodamine B assay; assay type: functional; settings: HT-29, 48 h; in short: as §2
PC-3 [16] = test: Cytotoxicity against human PC3 cells; assay type: cell-based; in short: as §1
Hs-578T = test: Cytotoxicity against human Hs578T cells; assay type: cell-based; in short: as §1
SW-620 = test: Anticancer activity against human SW620 cells after 48 hrs by sulforhodamine B assay; assay type: functional; settings: SW-620, 48 h
In short: (§3)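 NCI 60-cell-line screen, second stage. Five concentration levels (100, 10, 1.0, 0.1 and 0.01 μM), 48 h continuous drug exposure. Cell growth was estimated by sulforhodamine B protein staining. GI50 is the concentration giving a 50% reduction in net protein increase relative to control cells over the drug incubation. Compounds entered this stage after an earlier single-dose screen.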

SF-295 [17] = test: Anticancer activity against human SF295 cells after 48 hrs by sulforhodamine B assay; assay type: functional; settings: SF-295, 48 h; in short: as §2
SNB-19 [18] = test: Anticancer activity against human SNB19 cells after 48 hrs by sulforhodamine B assay; assay type: functional; settings: SNB-19, 48 h; in short: as §2
SNB-75 = test: Anticancer activity against human SNB75 cells after 48 hrs by sulforhodamine B assay; assay type: functional; settings: SNB-75, 48 h; in short: as §3
U-251 = test: Anticancer activity against human U251 cells after 48 hrs by sulforhodamine B assay; assay type: functional; settings: U-251, 48 h; in short: as §3
Malme-3M [19] = test: Anticancer activity against human MALME-3M cells after 48 hrs by sulforhodamine B assay; assay type: functional; in short: as §2
MDA-MB-435 = test: Anticancer activity against human MDA-MB-435 cells after 48 hrs by sulforhodamine B assay; assay type: functional; settings: MDA-MB-435, 48 h; in short: as §2
SK-MEL-2 = test: Anticancer activity against human SK-MEL-2 cells after 48 hrs by sulforhodamine B assay; assay type: functional; settings: SK-MEL-2, 48 h; in short: as §2
IGROV-1 = test: Anticancer activity against human IGROV1 cells after 48 hrs by sulforhodamine B assay; assay type: functional; settings: IGROV-1, 48 h; in short: as §2
OVCAR-3 [20] = test: Anticancer activity against human OVCAR3 cells after 48 hrs by sulforhodamine B assay; assay type: functional; settings: OVCAR-3, 48 h; in short: as §2
OVCAR-5 [21] = test: Anticancer activity against human OVCAR5 cells after 48 hrs by sulforhodamine B assay; assay type: functional; settings: OVCAR-5, 48 h; in short: as §2
OVCAR-8 = test: Anticancer activity against human OVCAR8 cells after 48 hrs by sulforhodamine B assay; assay type: functional; settings: OVCAR-8, 48 h; in short: as §2
SK-OV-3 [22] = test: Anticancer activity against human SKOV3 cells after 48 hrs by sulforhodamine B assay; assay type: functional; settings: SK-OV-3, 48 h; in short: as §2
A498 = test: Anticancer activity against human A498 cells after 48 hrs by sulforhodamine B assay; assay type: functional; settings: A498, 48 h; in short: as §2
ACHN [23] = test: Anticancer activity against human ACHN cells after 48 hrs by sulforhodamine B assay; assay type: functional; in short: as §2
SN12C = test: Anticancer activity against human SN12C cells after 48 hrs by sulforhodamine B assay; assay type: functional; in short: as §2
PC-3 [24] = test: Anticancer activity against human PC3 cells after 48 hrs by sulforhodamine B assay; assay type: functional; settings: PC-3, 48 h; in short: as §2
MDA-MB-231 = test: Anticancer activity against human MDA-MB-231 cells after 48 hrs by sulforhodamine B assay; assay type: functional; settings: MDA-MB-231, 48 h; in short: as §2
CCRF-CEM = test: Cytotoxicity against human CCRF-CEM cells; assay type: cell-based; in short: as §1
K562 = test: Cytotoxicity against human K562 cells; assay type: cell-based; in short: as §1
MOLT-4 [25] = test: Cytotoxicity against human MOLT4 cells; assay type: cell-based; in short: as §1
A549 [26] = test: Cytotoxicity against human A549 cells; assay type: cell-based; in short: as §1

What does the source list for `Oc1ccc(Cc2ccc(O)c(C3CC(c4ccc(Cl)cc4)=NN3)c2)cc1C1CC(c2ccc(Cl)cc2)=NN1` (configuration not stated)?
LC50 (NCI-H226 [1]): > 100 µM; LC50 (NCI-H23 [2]): > 100 µM; LC50 (NCI-H522): 46.2 µM; LC50 (HCC 2998): > 100 µM; LC50 (HT-29 [3]): > 100 µM; LC50 (KM12): > 100 µM; LC50 (SF-268): > 100 µM; LC50 (SF-295 [4]): > 100 µM; LC50 (SF-539): > 100 µM; LC50 (SNB-19 [5]): > 100 µM; LC50 (LOX IMVI): > 100 µM; GI50 (HL-60(TB)): 2.66 µM; GI50 (MOLT-4 [6]): 2.7 µM; LC50 (Malme-3M [7]): > 100 µM; LC50 (SK-MEL-5): 36.7 µM; LC50 (OVCAR-3 [8]): > 100 µM; LC50 (OVCAR-5 [9]): > 100 µM; LC50 (SK-OV-3 [10]): > 100 µM; LC50 (ACHN [11]): > 100 µM; GI50 (A549 [12]): 2.45 µM; GI50 (EKVX): 2.77 µM; GI50 (HOP-92): 3.39 µM; GI50 (NCI-H226 [13]): 4.74 µM; GI50 (NCI-H23 [14]): 3.3 µM; GI50 (NCI-H460): 2.15 µM; GI50 (COLO 205): 5.44 µM; GI50 (HCT-15): 2.51 µM; GI50 (HT-29 [15]): 7.25 µM; LC50 (PC-3 [16]): > 100 µM; LC50 (Hs-578T): > 100 µM; GI50 (SW-620): 3.29 µM; GI50 (SF-295 [17]): 1.47 µM; GI50 (SNB-19 [18]): 3.64 µM; GI50 (SNB-75): 4.26 µM; GI50 (U-251): 1.8 µM; GI50 (Malme-3M [19]): 5.08 µM; GI50 (MDA-MB-435): 3.21 µM; GI50 (SK-MEL-2): 3.23 µM; GI50 (IGROV-1): 4.11 µM; GI50 (OVCAR-3 [20]): 2.59 µM; GI50 (OVCAR-5 [21]): 6.1 µM; GI50 (OVCAR-8): 2.46 µM; GI50 (SK-OV-3 [22]): 4.43 µM; GI50 (A498): 5.37 µM; GI50 (ACHN [23]): 3.63 µM; GI50 (SN12C): 2.86 µM; GI50 (PC-3 [24]): 3.32 µM; GI50 (MDA-MB-231): 2.65 µM; LC50 (CCRF-CEM): > 100 µM; LC50 (K562): > 100 µM; LC50 (MOLT-4 [25]): > 100 µM; LC50 (A549 [26]): > 100 µM
